The full list was thinned out, with hits kept by preference.
T cruzi intra: intracellular Trypanosoma cruzi inhibition; intracellular Trypanosoma cruzi in host cells, plate reader; activity score (inhibition), % at 5.01 µM; 4.9% of 22,000 active; in the data active = activity score above about 55%; inconclusive = no clear call, values can overlap the other calls;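 note: parasites and compound incubated about four days before reading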
INS-1E ATP HTS: INS-1E beta cell protection from cytokine death | 0.1% of 20,000 active | AID 488910 | INS-1E cytokine-induced death, ATP luminescence, 48 h; normalised: neutral wells 0, positive control 100 | protection from cytokine-induced ATP loss, % at 10 µM;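 active = mean replicate protection from cytokine-induced ATP loss at least 50% and at least 75% of replicates each reaching 50%; inconclusive = meets only one of the two criteria, mean or replicate share; inactive = fails both the mean and replicate share criteria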
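Assay system – rat INS-1E insulinoma cell line · Quantity – 8000 cells per well · Buffer or medium – RPMI without phenol red, 5% FBS · Schedule – 48 h co-treatment, 10 min post-lysis read · Technique – luminescent ATP assay (CellTiter-Glo)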
A1 apoptosis 2: compounds inhibiting A1, read as caspase activation | MEF A1-2A-BIM cells, caspase-Glo luminescence, 3 h; percent of clofoctol response, DMSO zero | caspase activation, % (test concentration not listed) | 24,000 tested, under 10 active | AID 2465; in the data active = caspase activation above about 5.9%; inconclusive = no clear call, values can overlap the other calls; inactive = below about 2.2%
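Test system – A1-2A-BIM-expressing MEF cells · Input – 2500 cells/well · Medium – RPMI-1640 growth medium with 10% FBS · Compound dosing – 50 nL pinned compound · Timing – 3 h compound exposure at 37 °C · Technique – Caspase-Glo luminescence (DEVD substrate) · Evaluation – Caspase-3/7 activity from luminescence increase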
Each line names hits and unclear results; the compound was inactive in the other large screens.

C[C@@H]1CN([C@@H](C)CO)C(=O)c2cc(NC(=O)Nc3ccc4c(c3)OCO4)ccc2O[C@H]1CN(C)CC1CCCCC1	none
C[C@H]1CN([C@@H](C)CO)C(=O)c2cccc(NC(=O)c3ccncc3)c2O[C@H]1CN(C)Cc1ccc(Cl)c(Cl)c1	T cruzi intra 86
O=C(CCCCC(=O)N/N=C/c1cccc(Oc2ccccc2)c1)NO	INS-1E ATP HTS 79
COc1cccc(S(=O)(=O)N(C)C[C@@H]2Oc3ncc(C#CCN(C)C)cc3C(=O)N([C@H](C)CO)C[C@@H]2C)c1	none
C[C@H](CO)N1C[C@H](C)[C@@H](CN(C)CC2CCCCC2)Oc2c(NC(=O)Nc3ccc(C(F)(F)F)cc3)cccc2C1=O	T cruzi intra 69
CCn1c2ccccc2c2cc(/C=N/NC(=O)c3ccccn3)ccc21	none
C[C@@H]1CN([C@@H](C)CO)C(=O)c2cccc(NC(=O)c3nc4ccccc4s3)c2O[C@@H]1CN(C)S(=O)(=O)c1ccccc1	T cruzi intra 60.4 (no result: A1 apoptosis 2)
C[C@H]1CN([C@@H](C)CO)C(=O)c2cccc(NC(=O)CCCCCC(=O)Nc3ccccc3N)c2O[C@H]1CN(C)Cc1ccc(-c2ccccc2)cc1	T cruzi intra 68
C[C@@H]1CN([C@H](C)CO)C(=O)c2cccc(NC(=O)c3cnccn3)c2O[C@H]1CN(C)Cc1ccc(Oc2ccccc2)cc1	none (no result: A1 apoptosis 2)
C[C@H](CO)N1C[C@H](C)[C@H](CN(C)Cc2ccc(C(=O)Nc3ccccc3N)cc2)Oc2c(NC(=O)C3CC3)cccc2C1=O	none (no result: A1 apoptosis 2)
C[C@H](CO)N1C[C@H](C)[C@H](CN(C)C(=O)NC2CCCCC2)Oc2c(NC(=O)Nc3cccc4ccccc34)cccc2C1=O	T cruzi intra 63
CCCN(C)C[C@H]1OCCCC[C@@H](C)Oc2ccc(NC(=O)Cc3ccccc3)cc2C(=O)N([C@@H](C)CO)C[C@H]1C	none (no result: T cruzi intra, INS-1E ATP HTS)
O=C(CCCCCC(=O)Nc1ccccc1O)N/N=C/[C@H](O)[C@@H](O)[C@H](O)[C@H](O)CO[C@H]1O[C@H](CO)[C@H](O)[C@H](O)[C@H]1O	none (no result: T cruzi intra, INS-1E ATP HTS)
COc1ccc(O)c(/C=N/NC(=O)CCCCCC(=O)Nc2ccccc2O)c1	none (no result: A1 apoptosis 2)
O=C(N/N=C/c1nccs1)c1ccccn1	none
C[C@@H]1CN([C@H](C)CO)C(=O)c2cccc(NC(=O)c3nc4ccccc4s3)c2O[C@@H]1CN(C)Cc1ccc(C(F)(F)F)cc1	none (no result: A1 apoptosis 2)
C[C@@H]1CN([C@H](C)CO)C(=O)c2cc(NC(=O)Nc3ccc(C(F)(F)F)cc3)ccc2O[C@@H]1CN(C)S(=O)(=O)c1ccccc1	none
COCC1=C([C@H](O)CCc2ccccc2)[C@H](CO)[C@@H]2C(=O)N(Cc3ccccc3)C(=O)[C@@H]2C1	none (no result: T cruzi intra, INS-1E ATP HTS)
O=C(N1CCCCC1)[C@]1(CCS(=O)(=O)c2ccccc2)N=C(c2ccc(OCCCO)cc2)O[C@@H]1c1ccccc1	none (no result: T cruzi intra, INS-1E ATP HTS)
C[C@@H]1CN([C@H](C)CO)C(=O)c2cccc(NC(=O)Nc3cccc4ccccc34)c2O[C@H]1CN(C)C(=O)Nc1ccccc1	none (no result: A1 apoptosis 2)
O=C(CCCCCC(=O)Nc1ccccc1O)N/N=C/c1cc(F)ccc1O	none
O=C(O)CCCCCC(=O)N/N=C/c1ccc(C(F)(F)F)cc1	none (no result: A1 apoptosis 2)
Cc1ccc(S(=O)(=O)Nc2ccc3c(c2)C(=O)N([C@@H](C)CO)C[C@@H](C)[C@H](CN(C)Cc2ccc(-c4ccccc4)cc2)O3)cc1	T cruzi intra inconclusive (no result: A1 apoptosis 2)
C[C@H](CO)N1C[C@H](C)[C@H](CN(C)C(=O)Nc2cccc3ccccc23)Oc2ncc(C#CC(C)(C)O)cc2C1=O	none (no result: INS-1E ATP HTS, A1 apoptosis 2)
Cc1noc(C)c1S(=O)(=O)Nc1ccc2c(c1)CC(=O)N([C@@H](C)CO)C[C@H](C)[C@H](CN(C)Cc1ccc(C(=O)Nc3ccccc3N)cc1)O2	none (no result: T cruzi intra, INS-1E ATP HTS)
C[C@@H]1CN([C@H](C)CO)C(=O)c2cccc(NC(=O)CCCCCC(=O)Nc3ccccc3N)c2O[C@@H]1CN(C)Cc1ccccc1	none (no result: A1 apoptosis 2)
C[C@H](CO)N1C[C@H](C)[C@H](CN(C)Cc2ccc(Cl)c(Cl)c2)Oc2c(NC(=O)c3ccc(-c4nccs4)cc3)cccc2C1=O	T cruzi intra 60 (no result: A1 apoptosis 2)
O=C(O)CCCCCCC(=O)N/N=C/c1ccco1	none
C[C@@H]1CN([C@@H](C)CO)C(=O)c2cccc(NC(=O)c3cnccn3)c2O[C@@H]1CN(C)Cc1ccc(C(=O)Nc2ccccc2N)cc1	T cruzi intra 72 (no result: A1 apoptosis 2)
Cc1ccccc1/C=N/NC(=O)c1ccccn1	none
C[C@@H]1CN([C@@H](C)CO)C(=O)c2cccc(NC(=O)C3CC3)c2O[C@@H]1CN(C)Cc1ccc(C(=O)Nc2ccccc2N)cc1	INS-1E ATP HTS 59 (no result: A1 apoptosis 2)
CCOC(=O)[C@H](Cc1ccccc1)NC(=O)Cn1cc(COc2ccccc2/C=C(C)/C=C/C(=O)NO)nn1	none (no result: T cruzi intra, INS-1E ATP HTS)
C[C@H](CO)N1C[C@H](C)[C@H](CN(C)C(=O)Nc2ccc3c(c2)OCO3)Oc2c(NC(=O)Nc3ccc(C(F)(F)F)cc3)cccc2C1=O	T cruzi intra 62.6
C[C@H](CO)N1C[C@H](C)[C@H](CN(C)C(=O)Nc2ccc(C(F)(F)F)cc2)Oc2c(NC(=O)NC3CCCCC3)cccc2C1=O	T cruzi intra 74.5
C[C@H]1CN([C@@H](C)CO)C(=O)c2cccc(NS(=O)(=O)c3ccccc3)c2O[C@H]1CN(C)Cc1ccc(C(F)(F)F)cc1	none (no result: A1 apoptosis 2)
C[C@H]1CN([C@@H](C)CO)C(=O)Cc2cc(NC(=O)Nc3ccc(C(F)(F)F)cc3)ccc2O[C@@H]1CN(C)Cc1ccc(-c2ccccc2)cc1	T cruzi intra 70 (no result: A1 apoptosis 2)
O=C(NN=C1CCCCCC1)c1ccccn1	none
COC(=O)C1=C/C(C)=C\C(C)N(Cc2ccc(OC)cc2)/C=C\1C(=O)OC (stereo not given)	none (no result: T cruzi intra, INS-1E ATP HTS)
C[C@H](CO)N1C[C@H](C)[C@H](CN(C)Cc2ccc(C(F)(F)F)cc2)Oc2ccc(NC(=O)Cc3ccccc3)cc2C1=O	T cruzi intra 64.1 (no result: INS-1E ATP HTS, A1 apoptosis 2)
COc1cc2c(cc1OC)CN(C(=O)[C@H]1[C@@H]3C(=O)O[C@@H](c4ccccc4)[C@@H](c4ccccc4)N3[C@@H](c3ccc(O)cc3)[C@]13C(=O)Nc1ccc(C#CC4=CCCCC4)cc13)CC2	none (no result: T cruzi intra, INS-1E ATP HTS)
C[C@@H]1CN([C@@H](C)CO)C(=O)c2cccc(NC(=O)c3ccc(-c4nccs4)cc3)c2O[C@@H]1CN(C)Cc1ccc(Cl)c(Cl)c1	none
C[C@@H]1CCCCO[C@H](CN(C)Cc2ccc(Cl)c(Cl)c2)[C@@H](C)CN([C@H](C)CO)C(=O)c2cc(NC(=O)Nc3cccc4ccccc34)ccc2O1	T cruzi intra 61.9
C[C@H](CO)N1C[C@H](C)[C@H](CN(C)Cc2ccc(C(F)(F)F)cc2)Oc2c(NC(=O)Nc3ccc4c(c3)OCO4)cccc2C1=O	none (no result: A1 apoptosis 2)
NC(=O)COc1ccccc1/C=N/NC(=O)CCCCCC(=O)NO	none (no result: T cruzi intra, INS-1E ATP HTS)
C=CCN1C(=O)[C@]2(CCS(=O)(=O)c3ccccc3)N=C(c3ccc(OCCCO)cc3)O[C@@H]2c2ccccc21	none (no result: T cruzi intra, INS-1E ATP HTS)
O=C(CCCCCC(=O)Nc1ccccc1O)N/N=C/c1ccc(S(=O)(=O)O)o1	none (no result: T cruzi intra, INS-1E ATP HTS)
O=C(O)CCCCCC(=O)N/N=C/c1ccc(Br)o1	none
C[C@@H]1CN([C@@H](C)CO)C(=O)c2cccc(NC(=O)Nc3ccc(C(F)(F)F)cc3)c2O[C@@H]1CN(C)Cc1ccc(C(=O)Nc2ccccc2N)cc1	T cruzi intra 78 (no result: A1 apoptosis 2)
C[C@@H]1CN([C@@H](C)CO)C(=O)c2cccc(NC(=O)c3nc4ccccc4s3)c2O[C@H]1CN(C)Cc1ccccc1	none
C[C@H](CO)N1C[C@H](C)[C@H](CN(C)Cc2ccc(Cl)c(Cl)c2)Oc2c(NC(=O)Nc3ccc4c(c3)OCO4)cccc2C1=O	T cruzi intra 82 (no result: A1 apoptosis 2)
